Here are results for three compounds from article PMC5699463 (Journal of the American Chemical Society, 2017).

Converted amounts (≈) assume the structure as drawn.

The test system of experiment [1] is wildtype S. aureus (Newman). In words: Growth inhibition. In kind it is cell-based, Staphylococcus aureus.
The test system of experiment [2] is S. aureus ΔtarO knockout strain. Description: Counterscreen: growth inhibition of WTA null. In kind it is cell-based, Staphylococcus aureus. The gist of the method: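 Library compounds were screened in duplicate at ~15 µM final against wildtype S. aureus Newman. In parallel they were counterscreened against the WTA-null ΔtarO strain to find growth inhibition that is suppressed when WTA is absent. Growth was read as OD600 and averaged over the duplicates.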
(The purpose of a counterscreen is to sort out artefacts and off-target activity.)

Experiment [3] concerns Lipid II pool levels in S. aureus. In words: Assay to detect Lipid II abundance after antibiotic treatment. Particulars: S. aureus cultures treated for ten minutes. Type of experiment: cell-based, Staphylococcus aureus. The gist of the method: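 S. aureus cultures were exposed for 10 min to test compound or to peptidoglycan-synthesis inhibitor controls that either deplete or accumulate Lipid II. Lipid II was then extracted and labelled with biotin-d-Lys to measure its pool level.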

The subject of experiment [4] is B. subtilis. Description: Growth inhibition of B. subtilis. Type of experiment: cell-based, Bacillus subtilis.
Experiment [5] relates to wildtype B. subtilis. Description: Disk diffusion assay against wildtype B. subtilis. In kind it is cell-based, Bacillus subtilis.
In experiment [6] the test system is B. subtilis strain KS002 (TagGH replaced with S. aureus TarGH). Description: Disk diffusion assay against B. subtilis strain KS002 expressing S. aureus TarGH. To be noted: strain expressing the S. aureus transporter. In kind it is cell-based, Bacillus subtilis. In general terms: A growth-free zone around the sample is the usual read-out of agar diffusion tests.
The target of experiment [7] is TarGH (Staphylococcus aureus, UniProt Q2G2X5). Description: ATPase activity of reconstituted TarGH in proteoliposomes. Type of experiment: biochemical. Particulars: 1.0 µM compound; compared with TarH E169Q mutant.

On to `Cc1c(CC(=O)N2CCC[C@H]2C(=O)O)c(=O)oc2c(C)c3occ(-c4ccc(Cl)cc4)c3cc12` [Compound 2], for which the “minimum inhibitory concentration (MIC)” value in experiment [1] worked out at 0.125 µg/mL (≈ 0.26 µM). Moreover, the “MIC relative to that of targocil” value in experiment [1] (compared with targocil) is “eight-fold lower”. Moreover, the “activity against the ΔtarO strain” value in experiment [2] is “no activity”. For the same compound, in experiment [3], the “effect on Lipid II pool levels” value is on record as “depleted Lipid II”. Further, the “growth inhibition of B. subtilis” value in experiment [4] is recorded as “did not inhibit growth”. In addition, the values for the zone of inhibition entry in experiment [5] and in experiment [6] were “did not show a zone of inhibition” and “dose-dependent inhibition zone”, respectively. Besides, the “ATPase activity of the WT transporter in the presence of compound” value in experiment [7] is reported as “comparable to that of a TarGH mutant containing a mutation that impairs ATP hydrolysis”.

`CCN(CC)c1nc2c(S(=O)(=O)c3ccc(Cl)cc3)nnn2c2cc(OC)c(OC)cc12` [targocil]: the “effect on Lipid II pool levels” value in experiment [3] is given as “depleted Lipid II”.

As for bacitracin, the “effect on Lipid II pool levels” value in experiment [3] was “depleted Lipid II”.
